In ChEMBL document CHEMBL1129944, “[[(Arylpiperazinyl)alkyl]thio]thieno[2,3-d]pyrimidinone derivatives as high-affinity, selective 5-HT1A receptor ligands” (J Med Chem, 1997):
pIC50: −log10 of the molar value.

Legend:
[1] = molecular target: 5-hydroxytryptamine receptor 1B (Rattus norvegicus, UniProt P28564); assay: In vitro inhibitory concentration against radioligand [3H]5-HT binding to 5-hydroxytryptamine 1B receptor in rat striatal membrane; type: cell membranes, Striatum
In short: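 Striatum came from decapitated male rats (~150 g). Membranes were washed in 50 mM Tris-HCl pH 7.4 with a 10 min preincubation at 37 °C. Incubation buffer had 4 mM CaCl2, 0.1% ascorbic acid and 10 μM pargyline. [3H]5-HT 2 nM final, 30 min at 25 °C; nonspecific binding with 5-HT 10 μM. Bound ligand collected by filtration and scintillation-counted; IC50 by curve fitting.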

[2] = molecular target: T1, Adrenergic receptor alpha-1 (Rattus norvegicus, UniProt P15823+P23944+P43140); assay: In vitro inhibitory concentration against radioligand [3H]prazosin binding to alpha-1 adrenergic receptor in rat cortical membrane.; type: cell membranes
T1 sequence (P15823 whole entry): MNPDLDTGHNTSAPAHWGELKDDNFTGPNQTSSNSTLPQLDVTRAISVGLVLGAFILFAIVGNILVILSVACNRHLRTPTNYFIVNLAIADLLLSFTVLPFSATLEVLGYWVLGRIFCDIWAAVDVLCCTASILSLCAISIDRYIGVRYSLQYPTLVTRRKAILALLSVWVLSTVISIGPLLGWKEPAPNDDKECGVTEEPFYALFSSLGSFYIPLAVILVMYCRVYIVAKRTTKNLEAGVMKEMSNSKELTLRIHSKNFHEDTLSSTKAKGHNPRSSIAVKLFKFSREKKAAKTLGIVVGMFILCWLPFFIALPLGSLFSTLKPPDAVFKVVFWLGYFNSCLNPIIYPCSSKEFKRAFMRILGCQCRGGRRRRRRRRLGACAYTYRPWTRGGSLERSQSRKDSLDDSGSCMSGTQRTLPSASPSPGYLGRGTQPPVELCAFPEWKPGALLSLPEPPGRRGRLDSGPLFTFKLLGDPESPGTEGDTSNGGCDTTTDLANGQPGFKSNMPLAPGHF
T1 sequence (P23944 whole entry): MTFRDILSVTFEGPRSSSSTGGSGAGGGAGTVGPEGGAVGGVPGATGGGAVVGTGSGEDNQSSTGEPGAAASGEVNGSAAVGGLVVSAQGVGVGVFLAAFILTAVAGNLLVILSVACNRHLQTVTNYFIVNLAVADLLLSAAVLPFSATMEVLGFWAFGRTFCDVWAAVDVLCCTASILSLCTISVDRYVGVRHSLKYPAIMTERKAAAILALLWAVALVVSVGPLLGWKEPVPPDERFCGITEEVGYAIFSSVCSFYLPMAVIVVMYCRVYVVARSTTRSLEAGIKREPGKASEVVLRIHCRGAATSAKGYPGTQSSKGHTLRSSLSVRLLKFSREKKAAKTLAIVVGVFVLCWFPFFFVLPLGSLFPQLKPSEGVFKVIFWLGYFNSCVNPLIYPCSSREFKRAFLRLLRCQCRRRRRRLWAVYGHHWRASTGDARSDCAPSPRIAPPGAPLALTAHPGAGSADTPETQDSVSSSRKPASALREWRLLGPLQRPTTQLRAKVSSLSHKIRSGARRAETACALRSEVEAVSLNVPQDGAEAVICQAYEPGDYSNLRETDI
T1 sequence (P43140 whole entry): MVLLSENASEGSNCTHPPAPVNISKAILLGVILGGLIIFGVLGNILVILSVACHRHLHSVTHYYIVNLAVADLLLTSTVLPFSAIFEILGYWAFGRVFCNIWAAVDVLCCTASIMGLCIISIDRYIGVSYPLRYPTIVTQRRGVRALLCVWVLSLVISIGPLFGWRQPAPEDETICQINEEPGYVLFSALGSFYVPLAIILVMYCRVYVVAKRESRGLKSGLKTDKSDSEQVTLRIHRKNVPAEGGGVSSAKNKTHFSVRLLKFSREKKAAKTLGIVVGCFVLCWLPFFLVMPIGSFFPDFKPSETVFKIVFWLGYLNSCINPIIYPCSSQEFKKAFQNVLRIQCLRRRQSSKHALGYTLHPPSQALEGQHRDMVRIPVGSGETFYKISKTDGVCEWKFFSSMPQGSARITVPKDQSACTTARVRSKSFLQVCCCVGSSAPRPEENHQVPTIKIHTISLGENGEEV
In short: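 Male CRL:CD(SD)BR-COBS rats (~150 g) were decapitated. Cortex was homogenized in 50 mM Tris-HCl pH 7.4, spun at 50000g, given 10 min at 37 °C and washed. Incubation buffer had 0.1% ascorbic acid and 10 μM pargyline. GF/B filtration and scintillation counting; IC50 from dose-inhibition curves.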

[3] = molecular target: 5-hydroxytryptamine receptor 1B (Rattus norvegicus) (UniProt P28564); assay: Compound at 10E-5 M was tested in vitro for the inhibition of radioligand [3H]5-HT binding to 5-hydroxytryptamine 1B receptor in rat striatal membrane; type: cell membranes; settings: Striatum
Sequence of 5-hydroxytryptamine receptor 1B (Rattus norvegicus) (P28564 whole entry): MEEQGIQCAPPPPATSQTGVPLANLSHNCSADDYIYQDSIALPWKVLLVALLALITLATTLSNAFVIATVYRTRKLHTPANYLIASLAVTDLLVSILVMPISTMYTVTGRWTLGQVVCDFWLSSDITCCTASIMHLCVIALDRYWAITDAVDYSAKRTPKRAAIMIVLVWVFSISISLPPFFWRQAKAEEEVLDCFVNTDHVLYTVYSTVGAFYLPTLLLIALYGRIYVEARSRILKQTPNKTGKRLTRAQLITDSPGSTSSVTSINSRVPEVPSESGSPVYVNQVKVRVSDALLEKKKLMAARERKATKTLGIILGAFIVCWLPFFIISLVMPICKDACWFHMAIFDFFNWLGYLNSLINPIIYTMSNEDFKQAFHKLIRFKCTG

[4] = molecular target: Serotonin 1a (5-HT1a) receptor/Adrenergic receptor alpha-1 (Rattus norvegicus) (UniProt P15823+P23944+P43140+P19327); assay: Selectivity for alpha-1-adrenergic receptor to that of 5-HT1A receptor.; type: protein assay
In short: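 Ratio of IC50 at α1-adrenoceptors ([3H]prazosin, rat cortex) to IC50 at 5-HT1A receptors ([3H]-8-OH-DPAT, rat hippocampus). Each IC50 came from radioligand displacement curves.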

Sequence of 5-hydroxytryptamine receptor 1B (P28564 whole entry): as above

Row | pIC50 [1] | IC50 [2] | inhibition [3] | Selectivity [4] | Compound
1 | 5.85 | 36 nM |  |  | COc1ccccc1C1CCN(CCCSc2nc3sc(C)c(C)c3c(=O)n2N)CC1
2 |  | 506 nM | < 50% | 74 | Cc1sc2nc(SCCCN3CCN(c4ncccn4)CC3)n(N)c(=O)c2c1C
3 | 6.15 | 7.3 nM |  |  | COc1ccccc1N1CCN(CCCSc2nc3sc(C)c(C)c3c(=O)n2N)CC1
